Here are results for 6 molecules from ChEMBL document CHEMBL1129630, “Synthesis and structure-activity relationships of retinoid X receptor selective diaryl sulfide analogs of retinoic acid” (J Med Chem, 1996).

What is called Kd is a measure of binding affinity in units of concentration. Read a low Kd as higher affinity.

The target of assay [1] is T1, Retinoic acid receptor gamma (Homo sapiens, UniProt P13631).
T1 sequence (P13631 whole entry): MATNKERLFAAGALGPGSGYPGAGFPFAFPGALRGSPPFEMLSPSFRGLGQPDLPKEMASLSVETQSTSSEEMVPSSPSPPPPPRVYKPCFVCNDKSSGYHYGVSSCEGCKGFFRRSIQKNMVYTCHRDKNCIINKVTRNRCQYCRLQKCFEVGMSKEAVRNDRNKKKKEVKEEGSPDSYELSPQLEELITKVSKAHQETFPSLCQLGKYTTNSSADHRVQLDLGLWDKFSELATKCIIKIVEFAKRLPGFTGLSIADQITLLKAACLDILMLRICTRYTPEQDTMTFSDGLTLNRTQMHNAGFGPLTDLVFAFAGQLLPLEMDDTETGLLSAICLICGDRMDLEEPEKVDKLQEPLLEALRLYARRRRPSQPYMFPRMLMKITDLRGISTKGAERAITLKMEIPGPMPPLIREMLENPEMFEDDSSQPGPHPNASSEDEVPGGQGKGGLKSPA
As to the kind of experiment: Transcriptional activation of Retinoic acid receptor RAR gamma;NA=not active. Details: species or system Cercopithecidae; call rule not given here. The procedure, abridged: (§1)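 CV-1 cells transiently cotransfected with the receptor construct and a reporter gene, with induced transcription measured. Activity is normalized to all-trans RA. EC50 is the concentration giving 50% of maximal observed response, from a single experiment in triplicate.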

Assay [2] has as its target T2, Retinoic acid receptor alpha (Homo sapiens, UniProt P10276).
T2 sequence (P10276 whole entry): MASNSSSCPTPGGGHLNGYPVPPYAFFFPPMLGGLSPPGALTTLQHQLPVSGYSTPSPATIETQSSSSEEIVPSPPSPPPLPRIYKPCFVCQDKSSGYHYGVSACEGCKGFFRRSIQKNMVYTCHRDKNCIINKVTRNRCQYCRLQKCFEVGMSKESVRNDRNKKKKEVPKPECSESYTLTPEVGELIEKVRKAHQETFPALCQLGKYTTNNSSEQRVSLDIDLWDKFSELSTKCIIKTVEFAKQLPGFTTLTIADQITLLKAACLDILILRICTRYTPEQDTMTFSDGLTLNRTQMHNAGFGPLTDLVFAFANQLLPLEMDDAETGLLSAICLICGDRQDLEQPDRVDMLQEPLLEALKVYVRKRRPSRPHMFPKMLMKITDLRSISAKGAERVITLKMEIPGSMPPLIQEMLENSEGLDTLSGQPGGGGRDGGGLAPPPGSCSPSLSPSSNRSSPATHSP
As to the kind of experiment: Transcriptional activation of Retinoic acid receptor RAR alpha;NA=not active. Also noted: species or system Cercopithecidae. The procedure, abridged:
as §1

The target in assay [3] is T3, Retinoic acid receptor beta (Homo sapiens, UniProt P10826).
T3 sequence (P10826 whole entry): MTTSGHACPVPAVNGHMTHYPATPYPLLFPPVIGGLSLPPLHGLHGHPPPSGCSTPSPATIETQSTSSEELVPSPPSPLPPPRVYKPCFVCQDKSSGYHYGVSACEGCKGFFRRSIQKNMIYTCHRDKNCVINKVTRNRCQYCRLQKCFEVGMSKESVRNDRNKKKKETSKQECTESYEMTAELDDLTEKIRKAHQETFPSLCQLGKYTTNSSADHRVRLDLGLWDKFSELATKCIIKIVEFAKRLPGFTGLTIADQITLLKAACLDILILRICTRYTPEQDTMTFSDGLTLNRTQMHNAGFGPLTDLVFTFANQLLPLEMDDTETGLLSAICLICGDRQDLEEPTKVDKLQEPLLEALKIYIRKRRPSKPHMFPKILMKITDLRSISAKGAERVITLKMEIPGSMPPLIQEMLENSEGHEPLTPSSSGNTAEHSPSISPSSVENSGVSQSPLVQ
As to the kind of experiment: Transcriptional activation of Retinoic acid receptor RAR beta;NA=not active. Also noted: species or system Cercopithecidae. The procedure, abridged: as §1

Assay [4] concerns the target T4, Retinoic acid receptor RXR-alpha (Mus musculus, UniProt P28700).
T4 sequence (P28700 whole entry): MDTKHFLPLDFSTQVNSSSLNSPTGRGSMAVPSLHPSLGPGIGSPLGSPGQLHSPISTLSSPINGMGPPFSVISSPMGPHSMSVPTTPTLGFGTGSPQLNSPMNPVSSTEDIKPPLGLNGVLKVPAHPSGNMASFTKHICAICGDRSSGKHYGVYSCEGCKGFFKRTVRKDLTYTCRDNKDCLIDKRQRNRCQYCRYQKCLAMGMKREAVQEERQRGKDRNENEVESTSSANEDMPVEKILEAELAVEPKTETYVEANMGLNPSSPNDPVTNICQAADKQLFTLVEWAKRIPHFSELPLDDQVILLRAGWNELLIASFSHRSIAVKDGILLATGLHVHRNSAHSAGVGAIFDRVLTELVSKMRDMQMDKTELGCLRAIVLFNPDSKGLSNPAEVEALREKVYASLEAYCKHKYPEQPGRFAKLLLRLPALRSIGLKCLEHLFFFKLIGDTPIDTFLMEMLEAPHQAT
Put plainly: Dissociation constant for binding to Retinoid X receptor alpha.

The target of assay [5] is T5, Retinoic acid receptor alpha (Mus musculus, UniProt P11416).
T5 sequence (P11416 whole entry): T2 sequence (P10276 whole entry) with T43S, E150D, V169A, R347K, P427S, G431T, N453H, H460Q
Put plainly: Dissociation constant for binding to Retinoic acid receptor alpha. The format is single protein. The procedure, abridged:
(§2)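 Competitive binding assays against each receptor subtype, with Kd values taken from competition.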

Assay [6] has as its target T6, Retinoic acid receptor RXR-gamma (Mus musculus, UniProt P28705).
T6 sequence (P28705 whole entry): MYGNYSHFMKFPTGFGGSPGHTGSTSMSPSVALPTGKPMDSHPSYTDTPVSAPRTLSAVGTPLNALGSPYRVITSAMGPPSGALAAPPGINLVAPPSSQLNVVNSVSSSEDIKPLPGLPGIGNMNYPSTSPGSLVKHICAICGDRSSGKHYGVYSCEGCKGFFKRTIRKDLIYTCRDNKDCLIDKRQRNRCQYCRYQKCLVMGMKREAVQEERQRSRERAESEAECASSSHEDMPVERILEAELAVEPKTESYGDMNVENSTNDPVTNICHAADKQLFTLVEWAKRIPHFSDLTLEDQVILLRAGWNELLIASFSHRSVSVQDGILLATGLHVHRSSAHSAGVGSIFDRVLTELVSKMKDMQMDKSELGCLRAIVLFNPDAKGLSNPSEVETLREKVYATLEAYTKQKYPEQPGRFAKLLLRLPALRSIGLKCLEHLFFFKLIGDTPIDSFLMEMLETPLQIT
As to the kind of experiment: Dissociation constant for binding to Retinoid X receptor gamma. The procedure, abridged:
as §2

Structures are written as SMILES. Where a chain is given by its changes, count along the chain named.

With `Cc1cc2c(cc1Sc1ccc(C(=O)O)cn1)C(C)(C)CCC2(C)C`, the EC50 result in assay [1], in assay [2] and in assay [3] was “Not Active” each time. In addition, binding in assay [4] was put at a Kd of 32 nM.
In the case of `Cc1cc2c(cc1S(=O)(=O)c1ccc(C(=O)O)cc1)C(C)(C)CCC2(C)C`, the Kd is more than 10 µM in assay [5], 3.99 µM in assay [6] and 2520 nM in assay [4]. Further, the EC50 result in assay [1], in assay [2] and in assay [3] was “Not Active” throughout.
Turning to `CC1(C)CCC(C)(C)c2cc(Sc3ccc(C(=O)O)cc3)ccc21`, the Kd in assay [5] came out at 4.08 µM; in assay [4], 3870 nM. Further, the EC50 result in assay [2] is reported as “Not Active”.
As for `Cc1cc2c(cc1Sc1ccc(C(=O)O)cc1)C(C)(C)CCC2(C)C`, the Kd in assay [5] was more than 10 µM; in assay [4] it was 296 nM. The EC50 entry in assay [2] and in assay [3] was “Not Active” each time.
Take `Cc1cc2c(cc1Sc1ncc(C(=O)O)s1)C(C)(C)CCC2(C)C`: the Kd in assay [5] was found to be 1 µM; in assay [6], 1 µM; in assay [4] it was 1000 nM. The EC50 result in assay [1], in assay [2] and in assay [3] was “Not Active” each time.
With `Cc1cc2c(cc1[S+]([O-])c1ccc(C(=O)O)cc1)C(C)(C)CCC2(C)C` (centres undefined), the dissociation constant (Kd) in assay [5] was more than 10 µM; in assay [6], more than 10 µM; in assay [4], more than 10000 nM. In addition, the EC50 result in assay [1], in assay [2] and in assay [3] was “Not Active” each time.
